Laboratory results taken from PubChem BioAssay.
The source made the active and inactive calls.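 How the source made its calls, unless noted: active means viability at or below 10% of carrier control in both of two separate runs; inconclusive means viability at or below 10% in only one of the two runs; inactive means the rest.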

How the values were obtained:
[1] = Her2 expression decrease, cell viability multiplex – SKBR3 breast tumor cells, AlphaScreen, ATP viability, primary screen (AID 461;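 active means Her2 level under about 52% in both replicate screens, with viability over 70% of control, limit read from the data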;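 on Her2 level: lower value means less Her2 protein in the cells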;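 on viability: percent of carrier control wells set as 100% viability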); settings: SKBR3 Her2 protein level, 18-24 h, measured here: SKBR3 viability, ATP luminescence, at 10 µM
[2] = biological target: Receptor tyrosine-protein kinase erbB-2 (Homo sapiens) (UniProt P04626); experiment: as above; settings: 18-24 h, at 10 µM, stronger effect = lower value
[3] = reduced viability of SK-BR-3 breast cancer cells – cell-based, 24 h, human, pilot screen (AID 572); settings: SK-BR-3 viability, CellTiter-Glo luminescence, at 10 µM, stronger effect = lower value;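 further: compound exposure lasted between 18 and 24 h rather than exactly 24 h; 100% = carrier-treated control wells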
[4] = HUVEC growth inhibition – cell-based, human, primary screen (AID 575;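 active means viability at or below 30% in both replicate assays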;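 further: 100% = median of untreated cell wells with 0.1% DMSO on each plate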); settings: HUVEC proliferation, CellTiter-Glo luminescence, 72 h; at 10 µM; stronger effect = lower value
How it was run: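 System – primary HUVEC, no more than 12 passages · Medium – Low-serum (2% FBS) EBM, supplemented · Times – 72 h exposure, 37 °C, 5% CO2, 30 min RT equilibration · Measured by – luminescent ATP assay · Read-out – % viability relative to median vehicle-well signal on each plate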

[5] = H69AR cell proliferation blockers – human, duplicate replicates, primary screen (AID 580;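 active means viability at or under a set limit in both replicates, limit being median viability minus 3 SD, cut at about 48% in these data, passing the limit was not always enough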;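 further: 100% = mean luminescence of untreated wells and 0% = no signal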); settings: H69AR lung tumor cells viability, ATP luminescence, 72 h; at 10 µM; stronger effect = lower value
[6] = MRP1 drug-resistance reversers in H69AR cells – cell-based, doxorubicin co-treatment, pilot screen (AID 601;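 active means viability loss from added drug above about 55%, and viability with drug at most 40%, in both replicates, limit read from the data, passing the limit was not always enough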); settings: CellTiter-Glo, 72 h, at 10 µM; for differential viability (reversal): stronger effect = higher value
[7] = yeast transport mutant growth inhibition pilot in 384-well plates, post-Golgi transport modulator project (AID 636; in the data active means inhibition above about 31%); settings: absorbance 615 nm, about 18 h, stronger effect = higher value
[8] = growth suppression of yeast trafficking mutant, preliminary HTS, modulators of trafficking downstream of Golgi apparatus project, 1536-format plate, OD 615 nm (AID 637; in the data active means inhibition above about 30%); settings: yeast transport mutant growth, absorbance 615 nm, 18 h; stronger effect = higher value
[9] = H69AR cells + 2 uM doxorubicin, measured here: viability with 2 uM doxorubicin, stronger effect = lower value
[10] = H69AR cells, compound alone cytotoxicity

Chain of Receptor tyrosine-protein kinase erbB-2 (Homo sapiens) (P04626 whole entry, looked up): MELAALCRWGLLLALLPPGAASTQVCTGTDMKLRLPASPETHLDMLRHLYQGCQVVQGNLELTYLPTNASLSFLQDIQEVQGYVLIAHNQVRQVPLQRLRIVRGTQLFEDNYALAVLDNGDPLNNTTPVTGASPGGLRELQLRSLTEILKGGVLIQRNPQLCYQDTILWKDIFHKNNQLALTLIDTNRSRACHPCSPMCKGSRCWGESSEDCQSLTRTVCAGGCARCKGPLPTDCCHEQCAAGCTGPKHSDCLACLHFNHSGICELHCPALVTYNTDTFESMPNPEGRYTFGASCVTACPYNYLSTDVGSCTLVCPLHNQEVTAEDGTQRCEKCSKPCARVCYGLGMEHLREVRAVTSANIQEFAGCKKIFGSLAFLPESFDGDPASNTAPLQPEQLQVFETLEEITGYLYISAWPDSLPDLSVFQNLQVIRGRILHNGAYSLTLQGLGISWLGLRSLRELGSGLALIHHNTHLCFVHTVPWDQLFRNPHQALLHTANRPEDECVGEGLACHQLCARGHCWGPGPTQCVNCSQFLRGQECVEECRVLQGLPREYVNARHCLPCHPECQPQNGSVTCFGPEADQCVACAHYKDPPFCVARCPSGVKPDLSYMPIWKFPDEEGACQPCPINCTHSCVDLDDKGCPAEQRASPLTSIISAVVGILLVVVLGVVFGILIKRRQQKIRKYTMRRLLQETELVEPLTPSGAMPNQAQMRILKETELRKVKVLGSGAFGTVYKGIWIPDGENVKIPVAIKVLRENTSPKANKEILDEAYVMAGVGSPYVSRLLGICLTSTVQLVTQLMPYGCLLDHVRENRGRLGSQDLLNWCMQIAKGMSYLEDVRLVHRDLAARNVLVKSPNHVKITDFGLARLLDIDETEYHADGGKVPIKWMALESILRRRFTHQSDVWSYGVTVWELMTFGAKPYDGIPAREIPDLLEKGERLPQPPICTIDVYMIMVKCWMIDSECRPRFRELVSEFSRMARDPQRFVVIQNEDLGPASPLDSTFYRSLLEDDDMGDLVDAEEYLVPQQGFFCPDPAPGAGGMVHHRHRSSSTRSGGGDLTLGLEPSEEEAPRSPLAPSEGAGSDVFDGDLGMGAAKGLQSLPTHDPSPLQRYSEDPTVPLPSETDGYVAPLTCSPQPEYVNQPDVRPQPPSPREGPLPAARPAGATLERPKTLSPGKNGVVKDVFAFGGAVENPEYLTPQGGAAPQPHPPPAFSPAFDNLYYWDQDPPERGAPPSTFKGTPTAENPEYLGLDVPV

Row | Structure (SMILES) | viability [1] [%] | Her2 level [2] | viability [3] | viability [4] | viability [5] | differential viability (reversal) ([6]; H69AR cells + 2 uM doxorubicin) | viability [6, 9] [%] | viability [6, 10] [%] | inhibition [7] | inhibition [8]
1 | COC(=O)c1c(-c2ccc(F)cc2)noc1N | 94 | 97.5% (inactive) | 94% (inactive) | 89.4% (inactive) | 93.3% (inactive) | 3.79% (inactive) | 89.5 | 93.3 | -2.97% (inactive) | 1.33% (inactive)
2 | CCC(=O)NC1(C(F)(F)F)C(=O)NC(C)=C1C#N (stereo not given) | 102 | 84.5% (inactive) | 102% (inactive) | 101% (inactive) | 97.9% (inactive) | 5.2% (inactive) | 92.7 | 97.9 | -4.74% (inactive) | 1.59% (inactive)
3 | CC(=O)N(C(C)=O)c1cccc2c(N(C(C)=O)C(C)=O)cccc12 | 106 | 94% (inactive) | 106% (inactive) | 97.4% (inactive) | 91.7% (inactive) | -2.88% (inactive) | 94.5 | 91.7 | -4.29% (inactive) | -6% (inactive)
4 | CSc1nc(=NC(C)=O)ss1 | 122 | 88.5% (inactive) | 122% (inactive) | 84.7% (inactive) | 71.8% (inactive) | -20% (inactive) | 91.8 | 71.8 | -6.8% (inactive) | -10% (inactive)
5 | O=C(O)CCN1C(=O)c2ccccc2C1=O | 99 | 91% (inactive) | 99% (inactive) | 112% (inactive) | 97.5% (inactive) | -1.81% (inactive) | 99.4 | 97.5 | -2.24% (inactive) | 2.79% (inactive)
6 | CC1(C)Cc2nc3oc4c(N(CCO)Cc5ccccc5)ncnc4c3cc2CO1 | 95.5 | 86.5% (inactive) | 95.5% (inactive) | 92.5% (inactive) | 86.2% (inactive) | 4.17% (inactive) | 82.1 | 86.2 | -1.76% (inactive) | -4.33% (inactive)
7 | CCOc1ccc(CNC(=O)C2CCCN(S(C)(=O)=O)C2)cc1OC (stereo not given) | 77 | 133% (inactive) | 77% (inactive) | 102% (inactive) | 98.8% (inactive) | 7.88% (inactive) | 90.9 | 98.8 | -1.67% (inactive) | 0.17% (inactive)
8 | CCCn1c2c(c(O)c(C(=O)Nc3ccc(C)cn3)c1=O)CCCC2 | 102 | 82.5% (inactive) | 102% (inactive) | 96.8% (inactive) | 88% (inactive) | -9.88% (inactive) | 97.9 | 88 | -2.89% (inactive) | -5.81% (inactive)
9 | CCCCc1n[nH]c2c1C(=O)CC(C)(C)C2 | 73.5 | 90.5% (inactive) | 73.5% (inactive) | 102% (inactive) | 96.9% (inactive) | 13.4% (inactive) | 83.5 | 96.9 | -3.78% (inactive) | 0% (inactive)
10 | CCOCCCNC(=O)CCNS(=O)(=O)c1ccc(C)cc1 | 102 | 108% (inactive) | 102% (inactive) | 89.9% (inactive) | 105% (inactive) | 8.21% (inactive) | 96.7 | 105 | -3.03% (inactive) | -5.5% (inactive)
11 | COc1ccc(C2=NOC(C(=O)NCc3ccc(F)cc3)C2)cc1OC (stereo not given) | 95.5 | 87.5% (inactive) | 95.5% (inactive) | 42% (inactive) | 29.3% (active) | -34.5% (inactive) | 63.9 | 29.3 | -1.32% (inactive) | 5.4% (inactive)
12 | COc1ccccc1OCC(=O)NCC1CCCCC1 | 94.5 | 114% (inactive) | 94.5% (inactive) | 93.2% (inactive) | 109% (inactive) | 23.4% (inactive) | 85.2 | 109 | -3.29% (inactive) | -9.33% (inactive)
13 | O=C1COc2ccc(C(=O)NCc3ccco3)cc2N1 | 95.5 | 86% (inactive) | 95.5% (inactive) | 105% (inactive) | 104% (inactive) | 7.71% (inactive) | 96.1 | 104 | -2.11% (inactive) | -7.26% (inactive)
14 | CCSc1nnc(NC(=O)c2csc(C)c2)s1 | 95 | 83.5% (inactive) | 95% (inactive) | 81.2% (inactive) | 87.7% (inactive) | -7.62% (inactive) | 95.3 | 87.7 | -2.27% (inactive) | -5.41% (inactive)
15 | Cc1ccc(CNC(=O)C2CCCN(S(=O)(=O)c3cccnc3)C2)cc1 (stereo not given) | 92.5 | 109% (inactive) | 92.5% (inactive) | 104% (inactive) | 99.6% (inactive) | 10.6% (inactive) | 89 | 99.6 | -0.26% (inactive) | -4.18% (inactive)
